Structures are written as SMILES.

The values below come from ChEMBL document CHEMBL1145212, “Fluorinated diaryl sulfides as serotonin transporter ligands: synthesis, structure-activity relationship study, and in vivo evaluation of fluorine-18-labeled compounds as PET imaging agents” (J Med Chem, 2005).

Common to all, as to type: cell-based
The target in assay [1] is Sodium-dependent dopamine transporter (Homo sapiens, UniProt Q01959). The assay can be described thus: In vitro displacement of [3H]GBR-12935 from human dopamine transporter expressed in HEK293 cells. The procedure, abridged:
(§1)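 Competitive binding using cloned human transporters expressed in HEK-293 cells. NET was labelled with [³H]nisoxetine and DAT with [³H]GBR12935, following a previously published procedure.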

Assay [2] concerns the target Sodium-dependent noradrenaline transporter (Homo sapiens, UniProt P23975). In words: In vitro displacement of [3H]nisoxetine from human norepinephrine transporter expressed in HEK293 cells. The procedure, abridged: as §1
In assay [3] the target is Sodium-dependent serotonin transporter (Homo sapiens, UniProt P31645). In words: In vitro displacement of [3H]paroxetine from human serotonin transporter expressed in HEK293 cells.
Sodium-dependent serotonin transporter, sequence (P31645 whole entry): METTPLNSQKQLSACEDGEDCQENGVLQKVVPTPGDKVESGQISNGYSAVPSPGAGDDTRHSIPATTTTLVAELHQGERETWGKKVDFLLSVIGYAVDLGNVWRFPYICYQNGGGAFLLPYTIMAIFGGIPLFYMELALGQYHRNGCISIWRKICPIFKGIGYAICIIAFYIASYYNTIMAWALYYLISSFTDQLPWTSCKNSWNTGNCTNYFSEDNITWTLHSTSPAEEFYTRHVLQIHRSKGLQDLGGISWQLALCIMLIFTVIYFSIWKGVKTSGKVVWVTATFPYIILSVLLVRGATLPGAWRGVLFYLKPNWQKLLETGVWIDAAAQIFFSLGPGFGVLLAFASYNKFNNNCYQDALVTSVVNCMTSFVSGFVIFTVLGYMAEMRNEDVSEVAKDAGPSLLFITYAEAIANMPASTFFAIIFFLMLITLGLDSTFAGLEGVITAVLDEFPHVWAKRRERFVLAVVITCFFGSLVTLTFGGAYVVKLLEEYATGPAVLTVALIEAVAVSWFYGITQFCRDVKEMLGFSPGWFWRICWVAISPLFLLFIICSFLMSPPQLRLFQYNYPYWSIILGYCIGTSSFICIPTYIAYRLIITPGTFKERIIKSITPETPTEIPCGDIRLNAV

Sodium-dependent noradrenaline transporter, sequence (P23975 whole entry): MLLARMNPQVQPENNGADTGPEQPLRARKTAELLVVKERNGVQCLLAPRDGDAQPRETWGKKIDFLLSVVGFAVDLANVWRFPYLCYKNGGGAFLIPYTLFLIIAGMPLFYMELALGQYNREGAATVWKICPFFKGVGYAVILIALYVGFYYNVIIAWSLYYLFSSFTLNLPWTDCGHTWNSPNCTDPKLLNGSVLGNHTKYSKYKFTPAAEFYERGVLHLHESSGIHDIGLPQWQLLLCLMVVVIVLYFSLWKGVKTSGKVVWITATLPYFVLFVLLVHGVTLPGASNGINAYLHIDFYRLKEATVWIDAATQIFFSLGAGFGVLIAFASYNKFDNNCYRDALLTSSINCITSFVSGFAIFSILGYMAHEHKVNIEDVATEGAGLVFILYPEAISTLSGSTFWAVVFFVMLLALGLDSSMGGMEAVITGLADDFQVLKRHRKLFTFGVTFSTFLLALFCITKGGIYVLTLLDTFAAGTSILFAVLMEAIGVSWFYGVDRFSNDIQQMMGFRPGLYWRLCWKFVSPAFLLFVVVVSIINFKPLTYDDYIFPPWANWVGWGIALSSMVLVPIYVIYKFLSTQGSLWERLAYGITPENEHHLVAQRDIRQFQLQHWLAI
Sodium-dependent dopamine transporter, sequence (Q01959 whole entry): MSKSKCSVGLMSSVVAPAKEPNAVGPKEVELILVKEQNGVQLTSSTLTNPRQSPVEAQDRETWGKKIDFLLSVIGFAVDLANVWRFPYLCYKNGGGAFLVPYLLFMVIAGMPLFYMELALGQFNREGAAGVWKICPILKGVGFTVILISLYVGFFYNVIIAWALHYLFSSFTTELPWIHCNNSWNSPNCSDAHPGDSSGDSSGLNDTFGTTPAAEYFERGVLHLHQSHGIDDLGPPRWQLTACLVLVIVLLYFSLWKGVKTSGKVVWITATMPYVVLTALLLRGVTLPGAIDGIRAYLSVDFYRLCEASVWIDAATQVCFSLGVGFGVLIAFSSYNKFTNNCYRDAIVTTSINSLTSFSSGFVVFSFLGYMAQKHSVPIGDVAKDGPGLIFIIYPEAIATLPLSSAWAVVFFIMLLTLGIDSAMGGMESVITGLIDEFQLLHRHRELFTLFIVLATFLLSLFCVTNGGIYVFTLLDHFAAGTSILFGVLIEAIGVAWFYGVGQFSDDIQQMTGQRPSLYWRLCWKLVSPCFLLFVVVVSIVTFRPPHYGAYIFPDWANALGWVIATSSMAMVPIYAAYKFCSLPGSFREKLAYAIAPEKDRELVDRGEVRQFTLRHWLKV

On to `C=CCNCc1ccccc1Sc1ccc(C)cc1N`, for which the Ki in assay [1] was 2910 nM; in assay [2] it was 3.82 µM.
Regarding `CN(C)Cc1ccccc1Sc1ccc(C#N)cc1N` [DASB], in assay [3], the Ki was 1.12 nM.
On to `CCNCc1ccccc1Sc1ccc(C)cc1N`, for which the results for the Ki in assay [1] and in assay [2] were 2120 nM and 7.55 µM, respectively.
For `Cc1ccc(Sc2ccccc2CNCCCF)c(N)c1`, the inhibitory constant (Ki) in assay [1] was above 10000 nM; in assay [3], 518 nM; in assay [2], 4.33 µM.
